Among the data in ChEMBL document CHEMBL3868590, “Quambalarine B, a Secondary Metabolite from Quambalaria cyanescens with Potential Anticancer Properties” (J Nat Prod, 2016) are Cmax and Activity values, retold here.

The nature of series [1]: Cmax in human. The series is classed as ADME.
Series [2] concerns NALM-6. Kind of series: Cytostatic activity against eFluor670-labelled human NALM6 cells assessed as live cells at 5 ng/ml measured on day 5 by Hoechst-33258 staining-based FACS analysis (reference value: 98.6%). The series is classed as functional.
For series [3], the system named is REH. Kind of series: Cytostatic activity against eFluor670-labelled human REH cells assessed as live cells at 20 ng/ml measured on day 4 by Hoechst-33258 staining-based FACS analysis (reference value: 88%). The series is classed as functional. Background: A flow cytometer gives signals particle by particle.
Series [4] concerns REH. Kind of series: Cytostatic activity against eFluor670-labelled human REH cells assessed as live cells at 20 ng/ml measured immediately after compound addition by Hoechst-33258 staining-based FACS analysis (reference value: 44.1%). It counts as functional.
For series [5], the system named is Jurkat. Kind of series: Cytostatic activity against eFluor670-labelled human Jurkat cells assessed as live cells at 10 ng/ml measured immediately after compound addition by Hoechst-33258 staining-based FACS analysis (reference value: 98.2%). The series is classed as functional.
Series [6] relates to REH. Kind of series: Cytostatic activity against eFluor670-labelled human REH cells assessed as live cells at 20 ng/ml measured on day 1 by Hoechst-33258 staining-based FACS analysis (reference value: 89.8%). It counts as functional.
In series [7] the test system is Jurkat. Kind of series: Cytostatic activity against eFluor670-labelled human Jurkat cells assessed as live cells at 10 ng/ml measured on day 5 post dose by Hoechst-33258 staining-based FACS analysis (reference value: 97%). It counts as functional.
Series [8] relates to Jurkat. Kind of series: Cytostatic activity against eFluor670-labelled human Jurkat cells assessed as live cells at 10 ng/ml measured on day 1 post dose by Hoechst-33258 staining-based FACS analysis (reference value: 98.2%). The series is classed as functional.
Series [9] concerns Jurkat. Kind of series: Cytostatic activity against eFluor670-labelled human Jurkat cells assessed as live cells at 10 ng/ml measured on day 4 post dose by Hoechst-33258 staining-based FACS analysis (reference value: 97.3%). It counts as functional.
The subject of series [10] is NALM-6. Kind of series: Cytostatic activity against eFluor670-labelled human NALM6 cells assessed as live cells at 5 ng/ml measured on day 3 by Hoechst-33258 staining-based FACS analysis (reference value: 98.6%). The series is classed as functional.
Series [11] relates to NALM-6. Kind of series: Cytostatic activity against eFluor670-labelled human NALM6 cells assessed as live cells at 5 ng/ml measured on day 2 by Hoechst-33258 staining-based FACS analysis (reference value: 97.7%). It counts as functional.
In series [12] the test system is NALM-6. Kind of series: Cytostatic activity against eFluor670-labelled human NALM6 cells assessed as live cells at 5 ng/ml measured on day 4 by Hoechst-33258 staining-based FACS analysis (reference value: 98.6%). The series is classed as functional.
The test system of series [13] is Jurkat. Kind of series: Cytostatic activity against eFluor670-labelled human Jurkat cells assessed as live cells at 10 ng/ml measured on day 3 post dose by Hoechst-33258 staining-based FACS analysis (reference value: 98.3%). It counts as functional.
In series [14] the test system is REH. Kind of series: Cytostatic activity against eFluor670-labelled human REH cells assessed as live cells at 20 ng/ml measured on day 5 by Hoechst-33258 staining-based FACS analysis (reference value: 85.6%). It counts as functional.
In series [15] the test system is REH. Kind of series: Cytostatic activity against eFluor670-labelled human REH cells assessed as live cells at 20 ng/ml measured on day 2 by Hoechst-33258 staining-based FACS analysis (reference value: 90.8%). It counts as functional.
Series [16] can be described thus: Cytotoxicity against PHA/LPS-stimulated CD3-positive T-lymphocytes in eFluor-670-labeled human PBMC assessed as divided cells at 5 ng/ml administered post 18 hrs of PHA/LPS-stimulation measured after 72 hrs by Hoechst-33258 staining-based FACS analysis (reference value: 24.2%). It counts as toxicity. The settings on record: t-cell. The essentials: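 PBMC were labelled with 1 μmol/L CPD, stimulated with PHA (5 μg/mL) plus LPS (1 μg/mL), and seeded at 3 × 10^5 cells/well in 300 μL. Compound was added after 18 h and left for 72 h. Cells were stained with anti-CD3. Unstimulated cells set the CPD+ gate. Proliferation index, division index and % divided were calculated for CPD+CD3+ Hoechst-negative cells.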

Series [17] relates to NALM-6. Kind of series: Cytostatic activity against eFluor670-labelled human NALM6 cells assessed as live cells at 5 ng/ml measured immediately after compound addition by Hoechst-33258 staining-based FACS analysis (reference value: 95.8%). The series is classed as functional.
For series [18], the system named is NALM-6. Kind of series: Cytostatic activity against eFluor670-labelled human NALM6 cells assessed as live cells at 5 ng/ml measured on day 1 by Hoechst-33258 staining-based FACS analysis (reference value: 95.5%). It counts as functional.
Series [19] relates to Jurkat. Kind of series: Cytostatic activity against eFluor670-labelled human Jurkat cells assessed as live cells at 10 ng/ml measured on day 2 post dose by Hoechst-33258 staining-based FACS analysis (reference value: 97%). It counts as functional.

The Cmax is the peak of the concentration-time curve. The compound `CN(Cc1cnc2nc(N)nc(N)c2n1)c1ccc(C(=O)N[C@@H](CCC(=O)O)C(=O)O)cc1` [METHOTREXATE] came in with a Cmax in [1] greater than 1000 µM.

`COc1cccc2c1C(=O)c1c(O)c3c(c(O)c1C2=O)C[C@@](O)(C(=O)CO)C[C@@H]3O[C@H]1C[C@H](N)[C@H](O)[C@H](C)O1` [DOXORUBICIN]: the Activity in [2] is 87.8%; in series [3] it was 2.72%; in series [4], 44.1%; in series [5] it was 98.2%; in [6] it was 73.5%; in [7] it was 10.5%. Besides, the Activity is listed as 97% in series [8]; 9.46% in [9]; 96.3% in series [10]; 96.5% in series [11]; 93.8% in [12]; 42.8% in [13]. The Activity in [14] came out at 1.19%; in [15] it was 26.7%; in series [16], 18.1%; in series [17] it was 95.8%; in series [18] it was 95.2%; in series [19], 78.5%.
